Measured values reported in ChEMBL document CHEMBL4020842, “Discovery of N1-(4-((7-Cyclopentyl-6-(dimethylcarbamoyl)-7 H-pyrrolo[2,3- d]pyrimidin-2-yl)amino)phenyl)- N8-hydroxyoctanediamide as a Novel Inhibitor Targeting Cyclin-dependent Kinase 4/9 (CDK4/9) and Histone Deacetlyase1 (HDAC1) against Malignant Cancer” (J Med Chem, 2018).
Calls of active or inactive are those of the source. No cut-off for these calls is given here.

Tests used:
A549 [1] = assay: Induction of apoptosis in human A549 cells assessed as late apoptotic cells at 5 uM after 48 hrs by annexin V-FITC/propidium iodide staining based flow cytometry (reference value: 0.88%); assay type: functional
A549 [2] = assay: Induction of apoptosis in human A549 cells assessed as early apoptotic cells at 5 uM after 48 hrs by annexin V-FITC/propidium iodide staining based flow cytometry (reference value: 0.41%); assay type: functional
A549 [3] = assay: Induction of apoptosis in human A549 cells assessed as live cells at 5 uM after 48 hrs by annexin V-FITC/propidium iodide staining based flow cytometry (reference value: 92.7%); assay type: functional
A549 [4] = assay: Induction of apoptosis in human A549 cells assessed as necrotic cells at 1 uM after 48 hrs by annexin V-FITC/propidium iodide staining based flow cytometry (reference value: […]%); assay type: functional
NCI-H460 [5] = assay: Induction of apoptosis in human NCI-H460 cells assessed as late apoptotic cells at 10 uM after 48 hrs by annexin V-FITC/propidium iodide staining based flow cytometry (reference value: 1.29%); assay type: functional
T47D [6] = assay: Induction of apoptosis in human T47D cells assessed as early apoptotic cells at 1 uM after 48 hrs by annexin V-FITC/propidium iodide staining based flow cytometry (reference value: 7.7%); assay type: functional
T47D [7] = assay: Induction of apoptosis in human T47D cells assessed as live cells at 1 uM after 48 hrs by annexin V-FITC/propidium iodide staining based flow cytometry (reference value: 85.3%); assay type: functional
MDA-MB-231 [8] = assay: Induction of apoptosis in human MDA-MB-231 cells assessed as late apoptotic cells at 5 uM after 48 hrs by annexin V-FITC/propidium iodide staining based flow cytometry (reference value: 1.53%); assay type: functional
NCI-H1299 = assay: Cytotoxicity against human NCI-H1299 cells assessed as reduction in cell viability after 72 hrs by CCK8 assay; assay type: functional, cell-based; settings: NCI-H1299, 72 h
T47D [9] = assay: Cell cycle arrest in human T47D cells assessed as accumulation at G2 phase at 2.5 to 10 uM after 24 hrs by propidium iodide staining based flow cytometry; assay type: functional
Procedure, shortened: (§1)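 Cells were exposed for 24 h to a range of concentrations (625 nM, 2.5 and 10 µM), with DMSO vehicle as control. They were then stained with propidium iodide and analysed by flow cytometry to obtain the percentages of cells in G0/G1, S and G2 phases.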

MDA-MB-231 [10] = assay: Cell cycle arrest in human MDA-MB-231 cells assessed as decrease in S-phase at 625 nM after 24 hrs by propidium iodide staining based flow cytometry; assay type: functional; procedure, shortened: as §1
[11] = target: High affinity nerve growth factor receptor (Homo sapiens, UniProt P04629); assay: Inhibition of recombinant human N-terminal His6-tagged TrkA (440-end residues) expressed in baculovirus infected sf21 cells
[12] = target: Calcium/calmodulin-dependent protein kinase kinase 2 (Homo sapiens, UniProt Q96RR4); assay: Inhibition of recombinant human full length C-terminal 6His-tagged CaMKK2 expressed in baculovirus infected sf21 cells
CDK9/cyclin T1 = CDK9/cyclin T1 (Homo sapiens, UniProt P50750); assay: Inhibition of recombinant human full length C-terminal 6His-tagged CDK9/Cyclin-T1 co-expressed in baculovirus infected sf21 cells using PDKtide substrate in presence of [gamma33P]ATP after 10 mins by scintillation counting method
4T1 = assay: Cytotoxicity against mouse 4T1 cells assessed as reduction in cell viability after 72 hrs by CCK8 assay; assay type: functional, cell-based; settings: 4T1, 72 h
HepG2 [13] = assay: Induction of apoptosis in human HepG2 cells assessed as live cells at 1 uM after 48 hrs by annexin V-FITC/propidium iodide staining based flow cytometry (reference value: 96.7%); assay type: functional
A549 [14] = assay: Induction of apoptosis in human A549 cells after 48 hrs by annexin V-FITC/propidium iodide staining based flow cytometry; assay type: functional, cell-based
MDA-MB-231 [15] = assay: Downregulation of CDK4 protein expression in human MDA-MB-231 cells after 48 hrs by Western blot method; assay type: functional, cell-based
Procedure, shortened: (§2)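 Treated cells were lysed and CDK4 and cyclin D1 protein levels were assessed by Western blot.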

NCI-H460 [16] = assay: Downregulation of CDK4 protein expression in human NCI-H460 cells after 48 hrs by Western blot method; assay type: functional, cell-based; procedure, shortened: as §2
A549 [17] = assay: Downregulation of CDK4 protein expression in human A549 cells after 48 hrs by Western blot method; assay type: functional, cell-based
HepG2 [18] = assay: Downregulation of CDK4 protein expression in human HepG2 cells after 48 hrs by Western blot method; assay type: functional, cell-based
Hep 3B2 [19] = assay: Downregulation of CDK4 protein expression in human Hep3B cells after 48 hrs by Western blot method; assay type: functional, cell-based
Hep 3B2 [20] = assay: Downregulation of Cyclin-D1 protein expression in human Hep3B cells after 48 hrs by Western blot method; assay type: functional, cell-based; procedure, shortened: as §2
CDK4/CDK9 (Homo sapiens) = CDK4/CDK9 (Homo sapiens) (UniProt P11802+P50750); assay: Inhibition of CDK4/CDK9 in human NCI-H460 cells assessed as reduction in Rb phosphorylation at Ser807/811 residues at 1 uM after 48 hrs by Western blot method; assay type: cell-based
Histone deacetylase 1 [21] = target: T1, Histone deacetylase 1 (Homo sapiens, UniProt Q13547); assay: Inhibition of HDAC1 in human T47D cells assessed as increase in acetylated-histone H3 level at 1 to 5 uM after 48 hrs by Western blot method; assay type: cell-based
Histone deacetylase 1 [22] = target: T1, Histone deacetylase 1; assay: Inhibition of HDAC1 in human HepG2 cells assessed as increase in acetylated-histone H3 level at 1 to 5 uM after 48 hrs by Western blot method; assay type: cell-based
T47D [23] = assay: Induction of apoptosis in human T47D cells assessed as reduction in Bcl2 protein expression after 48 hrs by Western blot method; assay type: functional, cell-based
Procedure, shortened: (§3)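 Cells were treated with or without test agent, alongside a control, for 48h. They were then lysed and analysed by Western blot for Bcl-2 protein and cleaved caspase 3.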

HepG2 [24] = assay: Induction of apoptosis in human HepG2 cells assessed as reduction in Bcl2 protein expression after 48 hrs by Western blot method; assay type: functional, cell-based; procedure, shortened: as §3
Hep 3B2 [25] = assay: Induction of apoptosis in human Hep3B cells assessed as reduction in Bcl2 protein expression after 48 hrs by Western blot method; assay type: functional, cell-based
Procedure, shortened: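 Cells were treated with or without compound and control for 48 h, then lysed. Bcl-2 and cleaved caspase 3 were assessed by Western blot.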

[26] = Lipophilicity, log D of the compound at pH 7.4 by HPLC based shake flask method; assay type: physicochemical; settings: buffer
[27] = Bioavailability in Sprague-Dawley rat at 20 mg/kg, ip administered as single dose by HPLC analysis; assay type: ADME, organism-based; settings: in vivo
Rattus norvegicus = assay: Apparent volume of distribution at steady state in Sprague-Dawley rat at 20 mg/kg, ip administered as single dose by HPLC analysis; assay type: ADME, organism-based; settings: in vivo
[28] = AUC (0 to infinity) in Sprague-Dawley rat at 20 mg/kg, po administered as single dose by HPLC analysis; assay type: ADME, organism-based; parameters: dose 20 mg/kg, time infinity, route oral; settings: in vivo
[29] = Tmax in Sprague-Dawley rat at 20 mg/kg, po administered as single dose by HPLC analysis; assay type: ADME, organism-based; settings: in vivo
[30] = Oral bioavailability in Sprague-Dawley rat at 20 mg/kg administered as single dose by HPLC analysis; assay type: ADME, organism-based; settings: in vivo
Mus musculus = assay: Toxicity in Balb/c mouse assessed as overt signs of toxicity at 45 to 130 mg/kg, ip for 16 consecutive days; assay type: organism-based; settings: in vivo

T1 sequence (Q13547 whole entry): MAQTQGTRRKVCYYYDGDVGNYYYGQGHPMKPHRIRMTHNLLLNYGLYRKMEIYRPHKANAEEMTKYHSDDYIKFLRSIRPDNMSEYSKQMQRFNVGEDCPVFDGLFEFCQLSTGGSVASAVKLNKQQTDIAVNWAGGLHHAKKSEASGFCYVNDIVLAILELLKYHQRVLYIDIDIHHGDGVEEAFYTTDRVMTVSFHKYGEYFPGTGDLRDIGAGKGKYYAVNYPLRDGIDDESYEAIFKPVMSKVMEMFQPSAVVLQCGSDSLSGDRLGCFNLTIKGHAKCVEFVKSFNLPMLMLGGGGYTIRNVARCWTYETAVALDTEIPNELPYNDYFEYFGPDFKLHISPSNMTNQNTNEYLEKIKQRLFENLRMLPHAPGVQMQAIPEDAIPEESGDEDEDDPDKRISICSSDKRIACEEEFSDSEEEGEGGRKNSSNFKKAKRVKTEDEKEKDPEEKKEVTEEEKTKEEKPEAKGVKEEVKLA
Calcium/calmodulin-dependent protein kinase kinase 2, sequence (Q96RR4 whole entry): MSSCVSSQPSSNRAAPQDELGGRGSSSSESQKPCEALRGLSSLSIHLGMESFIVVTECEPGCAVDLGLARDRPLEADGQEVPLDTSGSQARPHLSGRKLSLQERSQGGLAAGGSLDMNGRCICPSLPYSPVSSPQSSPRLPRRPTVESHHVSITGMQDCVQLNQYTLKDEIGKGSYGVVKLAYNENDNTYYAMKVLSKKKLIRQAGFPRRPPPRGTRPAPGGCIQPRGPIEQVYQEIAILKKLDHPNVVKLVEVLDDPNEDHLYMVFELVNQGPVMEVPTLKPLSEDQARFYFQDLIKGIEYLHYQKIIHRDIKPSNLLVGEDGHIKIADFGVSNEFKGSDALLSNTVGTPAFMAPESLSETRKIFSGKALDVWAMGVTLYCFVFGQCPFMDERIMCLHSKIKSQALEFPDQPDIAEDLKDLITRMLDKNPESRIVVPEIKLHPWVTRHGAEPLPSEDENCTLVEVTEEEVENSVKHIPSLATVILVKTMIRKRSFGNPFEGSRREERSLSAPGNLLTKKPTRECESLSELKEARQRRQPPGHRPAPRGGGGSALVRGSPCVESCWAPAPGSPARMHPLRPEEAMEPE
CDK9/cyclin T1, sequence (O60563 whole entry): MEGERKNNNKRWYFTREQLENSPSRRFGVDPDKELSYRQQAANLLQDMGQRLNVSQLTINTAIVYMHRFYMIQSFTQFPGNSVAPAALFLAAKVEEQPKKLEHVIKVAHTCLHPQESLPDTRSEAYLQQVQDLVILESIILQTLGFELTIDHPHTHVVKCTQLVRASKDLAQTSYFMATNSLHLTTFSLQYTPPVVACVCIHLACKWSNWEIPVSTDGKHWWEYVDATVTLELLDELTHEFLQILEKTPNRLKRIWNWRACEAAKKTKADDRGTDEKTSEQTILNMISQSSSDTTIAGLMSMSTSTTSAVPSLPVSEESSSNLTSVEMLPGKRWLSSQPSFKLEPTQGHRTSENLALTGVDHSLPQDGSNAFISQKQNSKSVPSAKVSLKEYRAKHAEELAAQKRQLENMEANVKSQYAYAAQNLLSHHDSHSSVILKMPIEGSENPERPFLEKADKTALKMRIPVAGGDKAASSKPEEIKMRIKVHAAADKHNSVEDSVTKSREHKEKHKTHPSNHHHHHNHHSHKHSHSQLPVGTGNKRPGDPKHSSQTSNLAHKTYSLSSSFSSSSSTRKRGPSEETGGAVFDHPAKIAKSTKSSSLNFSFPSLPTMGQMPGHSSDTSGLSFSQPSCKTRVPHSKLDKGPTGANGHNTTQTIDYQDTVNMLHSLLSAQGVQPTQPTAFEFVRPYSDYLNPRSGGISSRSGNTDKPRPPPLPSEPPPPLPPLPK
CDK9/cyclin T1, sequence (P50750 whole entry): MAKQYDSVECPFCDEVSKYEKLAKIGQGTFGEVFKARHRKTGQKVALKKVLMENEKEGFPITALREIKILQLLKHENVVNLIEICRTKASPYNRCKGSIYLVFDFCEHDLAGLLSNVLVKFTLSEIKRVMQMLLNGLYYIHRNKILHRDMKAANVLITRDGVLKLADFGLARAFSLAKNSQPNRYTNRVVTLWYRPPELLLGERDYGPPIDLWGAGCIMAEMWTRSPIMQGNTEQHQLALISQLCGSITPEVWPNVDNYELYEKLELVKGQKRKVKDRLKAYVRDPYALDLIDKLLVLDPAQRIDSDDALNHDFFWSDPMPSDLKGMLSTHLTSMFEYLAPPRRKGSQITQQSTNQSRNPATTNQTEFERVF
CDK4/CDK9 (Homo sapiens), sequence (P11802 whole entry, looked up): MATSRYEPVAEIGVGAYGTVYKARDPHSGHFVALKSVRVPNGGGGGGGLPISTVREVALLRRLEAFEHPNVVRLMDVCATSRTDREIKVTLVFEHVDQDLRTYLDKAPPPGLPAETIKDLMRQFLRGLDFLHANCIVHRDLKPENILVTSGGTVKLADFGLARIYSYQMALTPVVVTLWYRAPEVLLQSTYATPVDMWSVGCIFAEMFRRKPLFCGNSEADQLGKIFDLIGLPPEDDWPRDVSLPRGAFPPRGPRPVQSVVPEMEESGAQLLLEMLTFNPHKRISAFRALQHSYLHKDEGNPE
CDK4/CDK9 (Homo sapiens), sequence (P50750 whole entry, looked up): as the sequence (P50750 whole entry) above
High affinity nerve growth factor receptor, sequence (P04629 whole entry): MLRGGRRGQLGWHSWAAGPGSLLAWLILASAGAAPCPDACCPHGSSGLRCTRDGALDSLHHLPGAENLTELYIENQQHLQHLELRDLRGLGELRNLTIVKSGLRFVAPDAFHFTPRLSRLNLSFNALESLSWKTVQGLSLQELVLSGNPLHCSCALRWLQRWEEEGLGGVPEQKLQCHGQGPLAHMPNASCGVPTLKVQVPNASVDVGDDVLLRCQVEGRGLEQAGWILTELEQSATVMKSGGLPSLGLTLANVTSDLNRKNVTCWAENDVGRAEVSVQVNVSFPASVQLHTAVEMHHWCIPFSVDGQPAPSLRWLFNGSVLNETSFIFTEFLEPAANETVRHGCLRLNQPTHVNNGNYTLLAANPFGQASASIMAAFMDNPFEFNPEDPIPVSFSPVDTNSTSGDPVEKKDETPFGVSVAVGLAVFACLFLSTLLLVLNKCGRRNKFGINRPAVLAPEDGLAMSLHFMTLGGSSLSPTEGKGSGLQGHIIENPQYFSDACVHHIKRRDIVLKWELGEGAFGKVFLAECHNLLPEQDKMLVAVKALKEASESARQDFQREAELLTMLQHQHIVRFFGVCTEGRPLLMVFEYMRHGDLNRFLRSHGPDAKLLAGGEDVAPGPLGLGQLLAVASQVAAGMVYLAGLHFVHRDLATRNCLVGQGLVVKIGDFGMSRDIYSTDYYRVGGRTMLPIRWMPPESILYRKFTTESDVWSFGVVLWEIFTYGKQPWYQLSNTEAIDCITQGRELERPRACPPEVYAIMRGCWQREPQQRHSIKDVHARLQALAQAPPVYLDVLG

## CN(C)C(=O)c1cc2cnc(Nc3ccc(NC(=O)CCCCCCC(=O)NO)cc3)nc2n1C1CCCC1
A549 [1]
  Activity: 13%
A549 [2]
  Activity: 2.41%
A549 [3]
  Activity: 80.5%
A549 [4]
  Activity: 6.67%
NCI-H460 [5]
  Activity: 10.9%
T47D [6]
  Activity: 4.5%
T47D [7]
  Activity: 88.3%
MDA-MB-231 [8]
  Activity: 5.76%
NCI-H1299
  IC50: 1870 nM
T47D [9]
  Activity: Active
MDA-MB-231 [10]
  Activity: Active
[11]
  IC50: 31 nM
[12]
  IC50: 53 nM
CDK9/cyclin T1
  IC50: 9 nM
4T1
  IC50: 1110 nM
HepG2 [13]
  Activity: 87.4%
A549 [14]
  Activity: Dose-dependent effect
MDA-MB-231 [15]
  Activity: Dose-dependent effect
NCI-H460 [16]
  Activity: Dose-dependent effect
A549 [17]
  Activity: Dose-dependent effect
HepG2 [18]
  Activity: Dose-dependent effect
Hep 3B2 [19]
  Activity: Dose-dependent effect
Hep 3B2 [20]
  Activity: Dose-dependent effect
CDK4/CDK9 (Homo sapiens)
  inhibition: Active
Histone deacetylase 1 [21]
  inhibition: Active
Histone deacetylase 1 [22]
  inhibition: Active
T47D [23]
  Activity: Active
HepG2 [24]
  Activity: Active
Hep 3B2 [25]
  Activity: Active
[26]
  logD: 2.02
[27]
  bioavailability: 34.7%
Rattus norvegicus
  Vdss(app): 119.94 L/kg
[28]
  AUC(0-inf): 1130 ng·h/mL
[29]
  Tmax: 1.8 h
[30]
  bioavailability: 18.4%
Mus musculus
  Activity: Non-Toxic
